High-throughput results: PubChem BioAssay, several laboratories
Shown are actives, neighbours in structure and some others; about 1.8% of the full set was active somewhere.
NR2E3 ag-1 = human photoreceptor-specific nuclear receptor agonism | Q9Y5X4 | inhibition of corepressor binding, % at 3.98 µM | AID 602229 | actives 0.35% (n = 360,000) | CHO-S Gal4-NCOR/VP16-NR2E3 two-hybrid, luciferase;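 active means inhibition above the mean of all tested compounds plus 3 SD, cut at about 70% in these data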;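 further: 0% = DMSO with NR2E3 transfected cells and 100% = cells lacking NR2E3 construct; higher means lower luciferase signal from less NR2E3 corepressor binding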
Target sequence (Q9Y5X4 whole entry, looked up, the tested form may be a part): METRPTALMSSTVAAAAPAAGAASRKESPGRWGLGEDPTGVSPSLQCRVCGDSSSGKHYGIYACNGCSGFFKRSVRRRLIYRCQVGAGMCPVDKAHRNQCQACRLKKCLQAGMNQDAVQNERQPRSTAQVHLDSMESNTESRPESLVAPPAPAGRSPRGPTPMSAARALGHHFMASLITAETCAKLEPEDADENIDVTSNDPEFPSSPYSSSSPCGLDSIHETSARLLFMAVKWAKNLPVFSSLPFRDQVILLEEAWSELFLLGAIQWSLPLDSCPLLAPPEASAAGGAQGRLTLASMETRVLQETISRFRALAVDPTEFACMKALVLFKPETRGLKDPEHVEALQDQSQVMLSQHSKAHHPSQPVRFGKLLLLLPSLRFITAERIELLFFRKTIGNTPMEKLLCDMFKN
NR2E3 ag-2 = NR2E3 (human) agonism; AID 2300; actives 0.12% (n = 320,000); GST-NR2E3/biotin-RetCOR TR-FRET, 1536-well; inhibition of corepressor binding, % at 4.78 µM;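 active means percent inhibition above the cutoff of mean plus 3 SD of all tested compounds, set per screening campaign, cut at about 20% in these data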;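 further: 0% = DMSO wells and 100% = biotin wells as full block of FRET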
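Material: NR2E3–RetCOR corepressor complex / Incubation: Compound–protein incubation for 5 h at 4 °C / Dosing: compound at 4.8 µM, single dose / Detection: time-resolved FRET / Benchmarks: high control biotin, low control 0.6% DMSO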
Rev-erbA mod = modulators of human Rev-erb alpha DNA binding; P20393; Rev-erbα–FITC-DNA binding, fluorescence polarization, 90 min; activity, % at 10 µM; actives 0.79% (n = 370,000);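 active means activity above about 14%, limit read from the data; passing the limit was not always enough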;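 further: 0% = DMSO wells with 35 nM protein and 100% = DMSO wells with 750 nM protein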
GalR3 antagonist = antagonists of human GalR3 | AID 651719 | inhibition, % at 3 µM | O60755 | HEK293 GalR3-CNG cAMP membrane potential fluorescence; galR3 body fused to GalR1 C-terminus | actives 0.44% (n = 360,000);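 active means inhibition above the screen-wide average plus 3 SD, cut at about 13% in these data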;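 further: forskolin and galanin both at EC90 stimulate the cells; cAMP rise reported by CNG channel membrane potential dye signal; 0% = forskolin plus galanin with DMSO and 100% = forskolin alone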
Target sequence (O60755 1-299 limits assumed): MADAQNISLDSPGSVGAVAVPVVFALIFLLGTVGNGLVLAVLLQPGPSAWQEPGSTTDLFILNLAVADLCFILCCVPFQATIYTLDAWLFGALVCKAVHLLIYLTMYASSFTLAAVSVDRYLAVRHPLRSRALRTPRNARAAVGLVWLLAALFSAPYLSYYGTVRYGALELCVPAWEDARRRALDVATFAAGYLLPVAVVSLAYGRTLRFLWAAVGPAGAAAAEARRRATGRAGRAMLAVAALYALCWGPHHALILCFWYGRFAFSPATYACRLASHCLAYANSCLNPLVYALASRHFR
PG9 binder = PG9 antibody binding by small molecule; TR-FRET gp120-PG9 antibody binding; AID 624416; inhibition, % at 6.7 µM; actives 0.43% (n = 360,000); in the data active means inhibition above about 8.5%
NR2E3 ag conf = confirmation of human NR2E3 agonists; actives 51% (n = 2,300); shares compounds with NR2E3 ag-1; CHO-S mammalian two-hybrid NR2E3-NCOR, luciferase luminescence; inhibition, % at 3.98 µM; AID 624378;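 active means average inhibition above a cutoff equal to the mean inhibition of all tested compounds plus one SD, cut at about 70% in these data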;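 further: 0% = DMSO in NR2E3 cells and 100% = DMSO in cells lacking NR2E3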
GAL4-VP16 luc = reduces GAL4-VP16 reporter signal in NR2E3 counterscreen | CHO-S GAL4-VP16 luciferase reporter, luminescence | actives 29% (n = 2,300) | shares compounds with NR2E3 ag-1 | AID 624379 | inhibition, % at 3.98 µM;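 active means mean inhibition above a cutoff equal to the average over all tested compounds plus one standard deviation, cut at about 70% in these data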;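 further: luciferase from a UAS reporter driven by GAL4-VP16 transactivation; 0% = DMSO with VP16-transfected cells and 100% = DMSO with cells lacking VP16; higher means less reporter light so more repression of VP16 activity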
* hit, by the source's call.

What do the screens show for `CCN(CC)S(=O)(=O)c1ccc(N2CCOCC2)c(NS(=O)(=O)c2cc(C(C)(C)C)ccc2C)c1`?
NR2E3 ag-1: 50; NR2E3 ag-2: 1; Rev-erbA mod: -7; GalR3 antagonist: -2; PG9 binder: -2; NR2E3 ag conf: 66; GAL4-VP16 luc: -18

How did Cc1sc2ncnc(NCC(c3ccccc3)N(C)C)c2c1C (centres undefined) do in these assays?
NR2E3 ag-1: 1; NR2E3 ag-2: 4; Rev-erbA mod: 3; GalR3 antagonist: -7; PG9 binder: -3

What do the screens show for `CCCCCCCNC(=O)CC(NS(=O)(=O)c1ccc(NC(C)=O)cc1)C(C)C` (centres undefined)?
NR2E3 ag-1: 16; NR2E3 ag-2: 2; Rev-erbA mod: 2; GalR3 antagonist: -10; PG9 binder: 0

What do the screens show for `COc1cccc(/C=C2\SC(=S)N(CCCC(=O)Nc3cccc(C(=O)O)c3)C2=O)c1`?
NR2E3 ag-1: 68; NR2E3 ag conf: 23; GAL4-VP16 luc: 58

What do the screens show for `COc1ccc(NC(=O)c2sc3nc(Cc4ccccc4)cc(C(F)(F)F)c3c2N)cc1OC`?
NR2E3 ag-1: -9; NR2E3 ag-2: 0; Rev-erbA mod: 4; GalR3 antagonist: -2; PG9 binder: -2

What do the screens show for `COc1ccc(S(=O)(=O)Nc2ccc3c(c2)CCC3)cc1`?
NR2E3 ag-1: 6; NR2E3 ag-2: 1; Rev-erbA mod: -6; GalR3 antagonist: -7; PG9 binder: 0

How did COC(=O)C1CN(CCc2ccccc2)CCS(=O)(=O)N1Cc1ccc(Cl)cc1 (centres undefined) do in these assays?
Rev-erbA mod: -4

How did CC12CCC(C(=O)N(CSC(=S)N/N=C\c3ccccc3O)C1=O)C2(C)C (centres undefined) do in these assays?
NR2E3 ag-1: 91*; NR2E3 ag-2: 4; Rev-erbA mod: 4; GalR3 antagonist: 3; PG9 binder: -2; NR2E3 ag conf: -8; GAL4-VP16 luc: -38

Results for COc1ccc(-n2c(C)cc(C3=NNC(=NC4CC4)SC3)c2C)cc1 ?
NR2E3 ag-1: -41; Rev-erbA mod: -3; GalR3 antagonist: -6; PG9 binder: 0

What do the screens show for `O=C(OCCN1CCN(C2CN(Cc3cn(Cc4cccc(F)c4)nn3)S(=O)(=O)C2)CC1)c1cc2ccccc2o1` (centres undefined)?
Rev-erbA mod: 9

Results for C/C=C(/C)C(=O)OC1CC(C)(C)C[C@H]2C3=CC[C@@H]4[C@@]5(C)CCC(O[C@@H]6O[C@@H](C(=O)O)[C@@H](O)C(O[C@@H]7OC[C@H](O)[C@@H](O)[C@@H]7O[C@@H]7OC(CO)C(O)[C@@H](O)[C@@H]7O)C6O[C@@H]6OC(CO)C(O)C(O)C6O)[C@@](C)(CO)[C@@H]5CC[C@]4(C)[C@]3(C)CC(O)[C@@]12CO (some centres undefined) ?
NR2E3 ag-1: 48; NR2E3 ag conf: 40; GAL4-VP16 luc: 17

What do the screens show for `CC(C)(C)OC(=O)N1Cc2ccccc2C[C@H]1C(=O)NCC(=O)Nc1ccc2c(c1)OCCO2`?
NR2E3 ag-1: 59; NR2E3 ag-2: -2; Rev-erbA mod: 7; GalR3 antagonist: -1; PG9 binder: -2; NR2E3 ag conf: 27; GAL4-VP16 luc: 8

What do the screens show for `CCCCNC(=O)C[C@H]1C[C@@]2(C(=O)OC)C(=C[C@H](C3CCCC3)O[C@@H]2C)N(CCC2=CCCCC2)C1=O`?
Rev-erbA mod: 2

How did O=C1c2ccccc2C(=O)c2[nH]c(=O)[nH]c21 do in these assays?
NR2E3 ag-1: 68; NR2E3 ag-2: -4; Rev-erbA mod: -14; GalR3 antagonist: -11; PG9 binder: -20; NR2E3 ag conf: 75*; GAL4-VP16 luc: 32

Results for CCc1ccc([C@H]2C(C(=O)O)=C[C@@H](CC3CCCC3)N2S(=O)(=O)c2ccc(C)cc2)cc1 ?
NR2E3 ag-1: 57; Rev-erbA mod: -3; GalR3 antagonist: 0; PG9 binder: -2; NR2E3 ag conf: 7; GAL4-VP16 luc: 3

How did CSc1nc2ccc3nc(NC(=O)c4ccc(C)cc4)sc3c2s1 do in these assays?
NR2E3 ag-1: -10; NR2E3 ag-2: 0; Rev-erbA mod: 9; GalR3 antagonist: 2; PG9 binder: -1

Results for Cn1nnnc1Sc1ncnc2scc(-c3cccc4ccccc34)c12 ?
NR2E3 ag-1: 60; Rev-erbA mod: 3; GalR3 antagonist: -5; PG9 binder: 1; NR2E3 ag conf: 59; GAL4-VP16 luc: 69

What do the screens show for `COc1ccc(C=C2C(=O)OC(C)(C)OC2=O)cc1OC`?
NR2E3 ag-1: -1; NR2E3 ag-2: -5; Rev-erbA mod: 2; GalR3 antagonist: -6; PG9 binder: -2

Results for COCCCN1C(=O)[C@H](CC(=O)N2CCC(c3ccccc3)CC2)[C@]2(C(=O)OC)CCCCC=C12 ?
Rev-erbA mod: -3

What do the screens show for `CCN(CC)c1ccc2cc(C(=O)Nc3ccccn3)c(=O)oc2c1`?
NR2E3 ag-1: -134; NR2E3 ag-2: 5; Rev-erbA mod: -9; GalR3 antagonist: -2; PG9 binder: 1

What do the screens show for `Cc1sc2ncnc(NCC(O)c3ccc([N+](=O)[O-])cc3)c2c1C` (centres undefined)?
NR2E3 ag-1: 105*; NR2E3 ag-2: 7; Rev-erbA mod: -1; GalR3 antagonist: -5; PG9 binder: 0; NR2E3 ag conf: 95*; GAL4-VP16 luc: 76*

Results for CC(=O)N1CCCc2ccc(NS(=O)(=O)c3ccc(C)c(C)c3)cc21 ?
NR2E3 ag-1: 67; NR2E3 ag-2: -1; Rev-erbA mod: -1; GalR3 antagonist: -12; PG9 binder: -3; NR2E3 ag conf: 60; GAL4-VP16 luc: 48

Results for Cc1cc(=O)n(-c2ccc(O)cc2)[nH]1 ?
NR2E3 ag-1: 56; NR2E3 ag-2: 14; Rev-erbA mod: -7; GalR3 antagonist: -3; PG9 binder: -3; NR2E3 ag conf: -8; GAL4-VP16 luc: 4

What do the screens show for `COc1ccc(/C=C2\SC(=O)N(CCCC(=O)Nc3ccc(C(=O)O)cc3)C2=O)cc1`?
NR2E3 ag-1: 88*; Rev-erbA mod: -1; GalR3 antagonist: -5; PG9 binder: -1; NR2E3 ag conf: 85*; GAL4-VP16 luc: 92*

What do the screens show for `COc1ccc(C(=O)c2c(-c3ccc(OC)cc3)oc3ccccc23)cc1`?
NR2E3 ag-1: 8; NR2E3 ag-2: 4; Rev-erbA mod: 1; GalR3 antagonist: 3; PG9 binder: 3

How did COc1ccc(O)c(/C=N/Nc2nc(Nc3ccccc3)nc(-n3nc(C)cc3C)n2)c1 do in these assays?
NR2E3 ag-1: 96*; NR2E3 ag-2: 2; Rev-erbA mod: 4; GalR3 antagonist: -4; PG9 binder: 3; NR2E3 ag conf: 11; GAL4-VP16 luc: -78

What do the screens show for `CC(=O)Nc1ccc(NC(=O)CNC(=O)c2sc3ccccc3c2Cl)cc1`?
NR2E3 ag-1: -14; NR2E3 ag-2: -31; Rev-erbA mod: -7; GalR3 antagonist: -2; PG9 binder: 0

Results for c1ccc(OCCSc2nc3ccccc3[nH]2)cc1 ?
NR2E3 ag-1: -72; NR2E3 ag-2: 3; Rev-erbA mod: 0; GalR3 antagonist: -3; PG9 binder: -1

How did COC(=O)[C@]12C[C@H](CC(=O)NCCC(C)C)C(=O)N(Cc3ccc(Cl)cc3Cl)C1=C[C@H](C(C)(C)C)O[C@@H]2C do in these assays?
Rev-erbA mod: -1
